Apaf-1 act – human Apaf-1 activation; O14727; Apaf-1 apoptosome caspase-3 activation, DEVD-Rh110 fluorescence; active compounds read low; activity change, negative = activation, % at 20 µM; 330,000 tested, 0.31% active;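 active = activity change at or below -40% at 20 µM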
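Assay system – biochemical Apaf-1 apoptosome reconstitution · Medium – 20 mM HEPES buffer, pH 7.5, containing CHAPS and BSA · Incubation – 30 min preincubation, 50 min reaction, room temperature · Measured by – Caspase-3-released Rh110 fluorescence, 540 nm emission, 480 nm excitation · Read-out – Caspase-3 cleavage activity downstream of Apaf-1 activation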
Rh110 interf act – interferes with Rh110 fluorescence, flagging false Apaf-1 activators | AID 504616 | fluorescence interference (activity change), % at 20 µM, hits read low | shares compounds with Apaf-1 act | Rh110 fluorescence interference, quenched caspase reaction, Ex480/Em540 | 980 tested, under 10 active;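 active = mean activity change at or below -40% when tested at 20 µM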
Apaf-1 act conf – confirmation of human Apaf-1 activators. shares compounds with Apaf-1 act. reconstituted apoptosome caspase-3 activity, DEVD-Rh110 fluorescence; active compounds read low. activity change, negative = activation, % at 20 µM. 980 tested, 5% active;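 active = mean activity change at or below -40%, meaning activation of 40% or more, at 20 µM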
Active calls of the source: *. Not all results are given here.

Results for COc1cc(C2NC(=O)NC(C)=C2C(=O)OCC2CCCO2)cc(OC)c1OC (stereo not given) ?
Apaf-1 act: -359*; Rh110 interf act: 9; Apaf-1 act conf: 11

What do the screens show for `C[C@H](O)CC(=O)O`?
Apaf-1 act: -8

Results for O=C(NCc1cccnc1)c1cc(Sc2cccc(Cl)c2)nc2ccccc12 ?
Apaf-1 act: -47*; Rh110 interf act: 12; Apaf-1 act conf: 19

How did COc1ccc(N2CCCn3c2nc2c3c(=O)n(Cc3ccc(C)cc3)c(=O)n2C)c(OC)c1 do in these assays?
Apaf-1 act: -100*; Rh110 interf act: 8; Apaf-1 act conf: 21

How did Fc1ccc(N2CCN(c3nc(CN4CCOCC4)nc4scc(-c5ccccc5)c34)CC2)cc1 do in these assays?
Apaf-1 act: 41

How did O=C1CCN2C=Nc3cccc4ccc1c2c34 do in these assays?
Apaf-1 act: 43

What do the screens show for `Cc1cc(SCC(=O)N/N=C/c2ccc(O)c(O)c2O)c(C)cc1Br`?
Apaf-1 act: 49

Results for O=C(Nc1ccc2nc(-c3ccco3)c(-c3ccco3)nc2c1)NC1CC1 ?
Apaf-1 act: 47

What do the screens show for `CC(C)N(C(=O)[C@H]1C[C@H](CC(=O)NCCCN(C)C)C(=O)N2CCc3c([nH]c4cc(-c5ccco5)ccc34)[C@]12C)C(C)C`?
Apaf-1 act: 52

What do the screens show for `CCOc1cc(CNc2ccc(O)cc2)ccc1OCc1ccc(Cl)cc1Cl`?
Apaf-1 act: 94

How did CCCCCCCCCCOC(=O)Cn1c(COc2ccccc2OC)[n+](C)c2ccccc21 do in these assays?
Apaf-1 act: 71

How did COc1ccccc1-n1c(N)c(C(=O)NCC2CCCO2)c2nc3ccccc3nc21 (stereo not given) do in these assays?
Apaf-1 act: 69

What do the screens show for `CCC/C(=C1/c2ccccc2C(=O)N1c1ccccc1)c1cnc(OC)nc1`?
Apaf-1 act: 41

Results for CN(Cc1ccccc1)S(=O)(=O)c1cn(C)cn1 ?
Apaf-1 act: -113*; Rh110 interf act: 7; Apaf-1 act conf: 14

How did C=CCn1c(NC(=O)c2ccc(Br)o2)c(S(=O)(=O)c2ccccc2)c2nc3ccccc3nc21 do in these assays?
Apaf-1 act: 63

How did O=C(Nc1ncn[nH]1)c1c(Cl)ccc(Cl)c1Cl do in these assays?
Apaf-1 act: -47*; Rh110 interf act: -3; Apaf-1 act conf: 10

What do the screens show for `CC(NC(=O)Nc1ccc(F)cc1)c1ccc2c(c1)OCO2` (stereo not given)?
Apaf-1 act: -71*; Rh110 interf act: 21; Apaf-1 act conf: 0

What do the screens show for `CC(NCc1ccc(OCc2ccc(Cl)cc2)cc1)C(O)c1ccccc1` (stereo not given)?
Apaf-1 act: 41

Results for Oc1ccc(-c2csc(-c3c[nH]c4ccccc34)n2)c(O)c1 ?
Apaf-1 act: -276*; Rh110 interf act: 1; Apaf-1 act conf: 1

How did COc1ccc(/C=N/NC(=O)CNC(=O)/C=C/c2ccco2)cc1OC do in these assays?
Apaf-1 act: -408*; Rh110 interf act: -8; Apaf-1 act conf: 5

What do the screens show for `CC(=O)c1ccc2c(c1)c(C#N)c1ccccc1[n+]2[O-]`?
Apaf-1 act: 74

How did CC(Cn1nnc2ccccc21)C(=O)O (stereo not given) do in these assays?
Apaf-1 act: -107*; Rh110 interf act: 15; Apaf-1 act conf: -14

Results for C#CCOCCOCCOCCNc1nc(N2CCN(C(=O)CCCCCCCCCCNC(=O)[C@@H](CCSC)n3cc(CCO)nn3)CC2)nc(N2CCN(C(=O)CCCCCCCCCCNC(=O)[C@H]([C@@H](C)CC)n3cc(CCCCN=C(N)N)nn3)CC2)n1 ?
Apaf-1 act: 64

What do the screens show for `COc1ccc(/C=N/NC(=O)c2cc(=O)[nH]c3ccccc23)cc1OC`?
Apaf-1 act: -544*; Rh110 interf act: -15; Apaf-1 act conf: 7

Results for Cc1cc(C)nc(NC(=O)CSc2nc3ccccc3o2)n1 ?
Apaf-1 act: -71*; Rh110 interf act: 0; Apaf-1 act conf: 13

How did COc1ccc(N)c2c1OCCC2=O do in these assays?
Apaf-1 act: 87

Results for C[C@@H](CSc1ccc(Br)cc1)CN1CC[C@H](NC(=O)OCc2ccccc2)CCC1=O ?
Apaf-1 act: 40

Results for O=[N+]([O-])c1cc(F)c2cccnc2c1O ?
Apaf-1 act: 64

How did Cc1ccc(S(=O)(=O)N2CCN(C(=O)COC(=O)c3ccc([N+](=O)[O-])o3)CC2)c(C)c1 do in these assays?
Apaf-1 act: 59

Results for CCOc1ccc(OCCSc2ccc(S(=O)(=O)N3CCN(C)CC3)cn2)cc1 ?
Apaf-1 act: 55

Results for COc1ccc(CN(CCN(C)C)c2ccccn2)cc1 ?
Apaf-1 act: 3

How did CCOc1ccc(OCc2ccc(C(=O)Nc3cccnc3)cc2)cc1 do in these assays?
Apaf-1 act: -51*; Rh110 interf act: 2; Apaf-1 act conf: 6

Results for CCCOc1ccc(N)cc1N ?
Apaf-1 act: 91

What do the screens show for `CN(C)c1cccc2c1c(NC(=O)c1ccc(F)cc1)nn2C`?
Apaf-1 act: 92

Results for CC(C(=O)O)N1C(=O)/C(=C/C=C/c2ccco2)SC1=S (stereo not given) ?
Apaf-1 act: 47

Results for CCCCCCc1cc2cc(-c3nnc(-c4ccccc4OC)o3)c(=O)oc2cc1O ?
Apaf-1 act: 62

How did N=C1SC(c2ccccc2)C(=O)N1c1ncc(Cc2ccccc2Cl)s1 (stereo not given) do in these assays?
Apaf-1 act: -171*; Rh110 interf act: -6; Apaf-1 act conf: 11

Results for COc1ccc(/C=N/NC(=O)CCn2cnc(-c3ccccc3)c2-c2ccccc2)cc1 ?
Apaf-1 act: 54

Results for CCC(C)N(C(=O)COC(=O)c1cc([N+](=O)[O-])ccc1N1CCOCC1)C1CCS(=O)(=O)C1 (stereo not given) ?
Apaf-1 act: 78

Results for O/N=C/c1ccc2ccccc2n1 ?
Apaf-1 act: -50*; Rh110 interf act: -2; Apaf-1 act conf: 1

What do the screens show for `O=C1CCC(C(=O)OCC(=O)N2N=C3/C(=C/c4ccccc4)CCCC3C2c2ccccc2)N1` (stereo not given)?
Apaf-1 act: 43

What do the screens show for `C/C(=N\NC(=O)Cn1ccc(C(F)(F)F)n1)c1ccc2c(c1)OCO2`?
Apaf-1 act: -134*; Rh110 interf act: 1; Apaf-1 act conf: 0

How did COc1ccc(-c2cc(=O)n(-c3ccc([N+](=O)[O-])cc3)[nH]2)cc1 do in these assays?
Apaf-1 act: 65

Results for O=C1C(N2CCOCC2)=C(n2nnc3ccccc32)C(=O)c2ccccc21 ?
Apaf-1 act: 94

How did CCCCCCCCCCCCCCCC[n+]1ccc(C(N)=O)cc1 do in these assays?
Apaf-1 act: 73

Results for CCCCCCCCNC(C)C(O)c1ccc(SC(C)C)cc1 (stereo not given) ?
Apaf-1 act: 58

Results for COc1ccccc1-c1ccc(=O)n(CC(=O)NCC2CCCO2)n1 (stereo not given) ?
Apaf-1 act: -50*; Rh110 interf act: -1; Apaf-1 act conf: 7

How did CCN(CC)c1ccc(N=Cc2ccccc2[N+](=O)[O-])cc1 do in these assays?
Apaf-1 act: 62

Compound activity as filed in PubChem BioAssay.
